Source: ChEMBL document CHEMBL1153878, “Hansch analysis of veratric acid derivatives as antimicrobial agents” (2009)
In brackets after ≈: the same amount, converted by molar mass.

What was measured:
Assay type in all cases: functional
[1] = system: Staphylococcus aureus; experiment: Antibacterial activity against Staphylococcus aureus MTCC 1430 by serial dilution method; design: -logMIC: scale not given here; details: for MIC: Staphylococcus aureus, MTCC 1430, read-out: MIC
Method in brief: (§1)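 Tube serial dilution in 1 ml sterile double strength nutrient broth I.P., test range […] per ml. Inoculum: […] of a saline suspension at 10⁵ cfu/ml from a fresh 24-h culture, grown in double strength nutrient broth at 37 ± 1 °C. […] Exact MIC refined by further dilution of the stock.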

[2] = system: Bacillus subtilis; experiment: Antibacterial activity against Bacillus subtilis MTCC 2423 by serial dilution method; design: -logMIC: unit not given here; details: for MIC: Bacillus subtilis, MTCC 2423, read-out: MIC; method in brief: as §1
[3] = system: Aspergillus niger; experiment: Antifungal activity against Aspergillus niger MTCC 2425 by serial dilution method; design: -logMIC: scale not given here; details: for MIC: Aspergillus niger, MTCC 2425, read-out: MIC
[4] = system: Escherichia coli; experiment: Antibacterial activity against Escherichia coli MTCC 739 by serial dilution method; design: -logMIC: scale not given here; details: for MIC: Escherichia coli, MTCC 739, read-out: MIC; method in brief: as §1
[5] = system: Candida albicans; experiment: Antifungal activity against Candida albicans MTCC 227 by serial dilution method; design: -logMIC: unit not given here; details: for MIC: Candida albicans, MTCC 227, read-out: MIC

Row | SMILES | -logMIC [1] | MIC [1] | -logMIC [2] | MIC [2] | -logMIC [3] | MIC [3] | -logMIC [4] | MIC [4] | -logMIC [5] | MIC [5]
1 | COc1ccc(C(=O)Nc2cccc(Cl)c2)cc1OC | 1.17 | 20 µg/mL (≈ 68.6 µM) | 1.39 | 12 µg/mL (≈ 41.1 µM) | 1.32 | 14 µg/mL (≈ 48 µM) | 1.23 | 17 µg/mL (≈ 58.3 µM) | 1.29 | 15 µg/mL (≈ 51.4 µM)
2 | COc1ccc(C(=O)Nc2ccc([N+](=O)[O-])cc2)cc1OC | 1.25 | 17 µg/mL (≈ 56.2 µM) | 1.41 | 11.5 µg/mL (≈ 38 µM) | 1.35 | 13 µg/mL (≈ 43 µM) | 1.16 | 21 µg/mL (≈ 69.5 µM) | 1.32 | 14 µg/mL (≈ 46.3 µM)
3 | COc1ccc(C(=O)Nc2ccc(Cl)cc2)cc1OC | 1.19 | 19 µg/mL (≈ 65.1 µM) | 1.28 | 15 µg/mL (≈ 51.4 µM) | 1.3 | 14.5 µg/mL (≈ 49.7 µM) | 1.39 | 12 µg/mL (≈ 41.1 µM) | 1.34 | 13.5 µg/mL (≈ 46.3 µM)
4 | COc1ccc(C(=O)N(CCO)CCO)cc1OC | 1.21 | 16.5 µg/mL (≈ 61.3 µM) | 1.31 | 12.5 µg/mL (≈ 46.4 µM) | 1.36 | 12 µg/mL (≈ 44.6 µM) | 1.21 | 16.5 µg/mL (≈ 61.3 µM) | 1.31 | 12.5 µg/mL (≈ 46.4 µM)
5 | COc1ccc(C(=O)NN)cc1OC | 0.93 | 23 µg/mL (≈ 117 µM) | 1.15 | 14 µg/mL (≈ 71.4 µM) | 1.12 | 15 µg/mL (≈ 76.5 µM) | 0.93 | 23 µg/mL (≈ 117 µM) | 1.15 | 14 µg/mL (≈ 71.4 µM)
6 | COc1ccc(C(=O)Nc2ccccc2Cl)cc1OC | 1.28 | 15 µg/mL (≈ 51.4 µM) | 1.39 | 12 µg/mL (≈ 41.1 µM) | 1.34 | 13.5 µg/mL (≈ 46.3 µM) | 1.23 | 17 µg/mL (≈ 58.3 µM) | 1.34 | 13.5 µg/mL (≈ 46.3 µM)
7 | COc1ccc(C(=O)Nc2ccccc2C)cc1OC | 1.2 | 17 µg/mL (≈ 62.7 µM) | 1.26 | 15 µg/mL (≈ 55.3 µM) | 1.4 | 11 µg/mL (≈ 40.5 µM) | 1.16 | 18.5 µg/mL (≈ 68.2 µM) | 1.31 | 13 µg/mL (≈ 47.9 µM)
8 | COc1ccc(C(=O)NCc2ccccc2)cc1OC | 1.15 | 19 µg/mL (≈ 70 µM) | 1.32 | 13 µg/mL (≈ 47.9 µM) | 1.36 | 12 µg/mL (≈ 44.2 µM) | 1.15 | 19 µg/mL (≈ 70 µM) | 1.32 | 13 µg/mL (≈ 47.9 µM)
9 | COc1ccccc1NC(=O)c1ccc(OC)c(OC)c1 | 1.23 | 17 µg/mL (≈ 59.2 µM) | 1.34 | 13 µg/mL (≈ 45.2 µM) | 1.32 | 14 µg/mL (≈ 48.7 µM) | 1.23 | 17 µg/mL (≈ 59.2 µM) | 1.29 | 15 µg/mL (≈ 52.2 µM)
10 | COc1ccc(C(=O)N2CCOCC2)cc1OC | 1.08 | 21 µg/mL (≈ 83.6 µM) | 1.28 | 13 µg/mL (≈ 51.7 µM) | 1.33 | 12 µg/mL (≈ 47.8 µM) | 1.17 | 17 µg/mL (≈ 67.7 µM) | 1.37 | 11 µg/mL (≈ 43.8 µM)
11 | COc1ccc(C(=O)Nc2cccc(C)c2)cc1OC | 1.2 | 17 µg/mL (≈ 62.7 µM) | 1.31 | 13 µg/mL (≈ 47.9 µM) | 1.35 | 12.5 µg/mL (≈ 46.1 µM) | 1.2 | 17 µg/mL (≈ 62.7 µM) | 1.42 | 10 µg/mL (≈ 36.9 µM)
12 | COc1ccc(C(=O)Nc2ccc(C)cc2)cc1OC | 1.15 | 18.5 µg/mL (≈ 68.2 µM) | 1.31 | 13 µg/mL (≈ 47.9 µM) | 1.35 | 12.5 µg/mL (≈ 46.1 µM) | 1.2 | 17 µg/mL (≈ 62.7 µM) | 1.32 | 13 µg/mL (≈ 47.9 µM)
13 | COc1ccc(NC(=O)c2ccc(OC)c(OC)c2)cc1 | 1.2 | 18 µg/mL (≈ 62.6 µM) | 1.38 | 12 µg/mL (≈ 41.8 µM) | 1.4 | 11.5 µg/mL (≈ 40 µM) | 1.18 | 19 µg/mL (≈ 66.1 µM) | 1.36 | 12.5 µg/mL (≈ 43.5 µM)
14 | COc1ccc(C(=O)Nc2cccc([N+](=O)[O-])c2)cc1OC | 1.22 | 18 µg/mL (≈ 59.5 µM) | 1.46 | 10.5 µg/mL (≈ 34.7 µM) | 1.36 | 13 µg/mL (≈ 43 µM) | 1.36 | 13 µg/mL (≈ 43 µM) | 1.27 | 16 µg/mL (≈ 52.9 µM)
15 | COc1ccc(C(=O)Nc2ccc(Br)cc2)cc1OC | 1.25 | 19 µg/mL (≈ 56.5 µM) | 1.4 | 13 µg/mL (≈ 38.7 µM) | 1.44 | 12.5 µg/mL (≈ 37.2 µM) | 1.25 | 19 µg/mL (≈ 56.5 µM) | 1.34 | 15 µg/mL (≈ 44.6 µM)
16 | COc1ccc(C(=O)Nc2cccc(O)c2)cc1OC | 1.2 | 17 µg/mL (≈ 62.2 µM) | 1.26 | 15 µg/mL (≈ 54.9 µM) | 1.36 | 12 µg/mL (≈ 43.9 µM) | 1.16 | 19 µg/mL (≈ 69.5 µM) | 1.36 | 12 µg/mL (≈ 43.9 µM)
17 | COc1ccc(C(=O)N2CCCCC2)cc1OC | 1.15 | 17.5 µg/mL (≈ 70.2 µM) | 1.33 | 12 µg/mL (≈ 48.1 µM) | 1.28 | 13 µg/mL (≈ 52.1 µM) | 1.1 | 20 µg/mL (≈ 80.2 µM) | 1.25 | 14 µg/mL (≈ 56.2 µM)
18 | COc1ccc(C(=O)Nc2ccccc2)cc1OC | 1.05 | 23 µg/mL (≈ 89.4 µM) | 1.25 | 14 µg/mL (≈ 54.4 µM) | 1.29 | 13 µg/mL (≈ 50.5 µM) | 1.04 | 23 µg/mL (≈ 89.4 µM) | 1.2 | 16 µg/mL (≈ 62.2 µM)
19 | COC(=O)c1ccc(OC)c(OC)c1 [VERATRIC ACID METHYL ESTER] | 1.04 | 18 µg/mL (≈ 91.7 µM) | 1.2 | 12 µg/mL (≈ 61.2 µM) | 1.15 | 14 µg/mL (≈ 71.4 µM) | 1.04 | 18 µg/mL (≈ 91.7 µM) | 1.2 | 12 µg/mL (≈ 61.2 µM)
20 | COc1ccc(C(=O)O)cc1OC [VERATRIC ACID] | 1.01 | 18 µg/mL (≈ 98.8 µM) | 1.31 | 9 µg/mL (≈ 49.4 µM) | 1.11 | 14 µg/mL (≈ 76.8 µM) | 1.06 | 16 µg/mL (≈ 87.8 µM) | 1.22 | 11 µg/mL (≈ 60.4 µM)
